Laboratory results published in ChEMBL document CHEMBL3351505, “Ultrasound-assisted synthesis of novel 1,2,3-triazoles coupled diaryl sulfone moieties by the CuAAC reaction, and biological evaluation of them as antioxidant and antimicrobial agents” (Eur J Med Chem, 2014).
Values after ≈ are worked out from the molar mass of the structure shown. Active and inactive are the calls of the source. No cut-off for these calls is given here.

What was measured:
Klebsiella pneumoniae [1] = assay: microbe, parasite or virus in culture; conditions: ATCC 13883, 24 h, read-out: DIZ
Aspergillus niger [2] = assay: Antifungal activity against Aspergillus niger at 50 mg/mL after 48 hrs by agar well diffusion method; type: functional
Candida albicans [3] = assay: Antifungal activity against Candida albicans NRRL Y-477 after 48 hrs by two fold serial dilution method; type: functional
Procedure, shortened: (§1)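 Two-fold serial broth dilution in a suitable broth, run only on compounds giving inhibition zones of at least 16 mm. Final concentrations were […]. Each 5 mL received 0.1 mL inoculum and was incubated 48 h at 28 °C. MIC was the lowest concentration without growth.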

Escherichia coli [4] = assay: Antibacterial activity against Escherichia coli ATCC 25922 after 24 hrs by two fold serial dilution method; type: functional
Micrococcus luteus [5] = assay: Antibacterial activity against Sarcina lutea at 50 mg/mL after 24 hrs by agar well diffusion method; type: functional
Priestia megaterium [6] = assay: Antibacterial activity against Bacillus megaterium ATCC 9885 at 50 mg/mL after 24 hrs by agar well diffusion method; type: functional
Priestia megaterium [7] = assay: Antibacterial activity against Bacillus megaterium ATCC 9885 after 24 hrs by two fold serial dilution method; type: functional
Bacillus subtilis [8] = assay: microbe, parasite or virus in culture; conditions: ATCC 6633, 24 h, read-out: DIZ
Saccharomyces cerevisiae [9] = assay: Antifungal activity against Saccharomyces cerevisiae after 48 hrs by two fold serial dilution method; type: functional
Procedure, shortened: as §1

Bacillus subtilis [10] = assay: Antibacterial activity against Bacillus subtilis ATCC 6633 after 24 hrs by two fold serial dilution method; type: functional
Aspergillus niger [11] = assay: Antifungal activity against Aspergillus niger after 48 hrs by two fold serial dilution method; type: functional
Procedure, shortened: as §1

Klebsiella pneumoniae [12] = assay: Antibacterial activity against Klebsiella pneumoniae ATCC 13883 after 24 hrs by two fold serial dilution method; type: functional
Candida albicans [13] = assay: Antifungal activity against Candida albicans NRRL Y-477 at 50 mg/mL after 48 hrs by agar well diffusion method; type: functional
Staphylococcus aureus [14] = assay: microbe, parasite or virus in culture; conditions: ATCC 29213, 24 h, read-out: DIZ
Saccharomyces cerevisiae [15] = assay: Antifungal activity against Saccharomyces cerevisiae at 50 mg/mL after 48 hrs by agar well diffusion method; type: functional
Pseudomonas aeruginosa [16] = assay: microbe, parasite or virus in culture; conditions: ATCC 27953, 24 h, read-out: DIZ
Micrococcus luteus [17] = assay: Antibacterial activity against Sarcina lutea after 24 hrs by two fold serial dilution method; type: functional
Klebsiella pneumoniae [18] = conditions: ATCC 13883, 50 mg/mL
Pseudomonas aeruginosa [19] = conditions: ATCC 27953, 50 mg/mL
Bacillus subtilis [20] = conditions: ATCC 6633, 50 mg/mL
Staphylococcus aureus [21] = conditions: ATCC 29213, 50 mg/mL
Escherichia coli [22] = assay: Antibacterial activity against Escherichia coli ATCC 25922 at 50 mg/mL after 24 hrs by agar well diffusion method; type: functional, organism-based
Procedure, shortened: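 Agar well diffusion: bacterial suspension at 1 × 10⁸ CFU/mL spread on nutrient agar; 10 mm wells cut in solidified agar and filled with compound in DMSO; plates incubated 24 h at 37 °C; inhibition zone diameter read; DMSO as negative control.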

Staphylococcus aureus [23] = assay: Antibacterial activity against Staphylococcus aureus ATCC 29213 after 24 hrs by two fold serial dilution method; type: functional
Pseudomonas aeruginosa [24] = assay: Antibacterial activity against Pseudomonas aeruginosa ATCC 27953 after 24 hrs by two fold serial dilution method; type: functional
[25] = Antioxidant activity assessed as DPPH free radical scavenging activity by spectrophotometric assay; type: physicochemical
Procedure, shortened: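 Sample solutions at several concentrations were added to 0.004% DPPH in methanol and incubated 60 min in the dark. Absorbance was read at 517 nm against a blank. Inhibition % = (A_blank − A_sample)/A_blank × 100, where the control contained all reagents except the test compound.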

Pseudomonas aeruginosa [26] = assay: Antibacterial activity against Pseudomonas aeruginosa ATCC 27953 using 100 uL of test compound after 24 hrs by agar well diffusion method; type: functional
Procedure, shortened: (§2)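 Agar well diffusion. Nutrient agar was spread with bacterial suspension at 1×10⁸ CFU/mL, and 10 mm wells were cut. Wells were loaded with compound solution made at 200 mg per 1 mL DMSO. Plates were incubated 24 h at 37 °C and inhibition zones were measured. DMSO served as the negative control.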

Escherichia coli [27] = assay: Antibacterial activity against Escherichia coli ATCC 25922 using 100 uL of test compound after 24 hrs by agar well diffusion method; type: functional
Procedure, shortened: as §2

Staphylococcus aureus [28] = assay: Antibacterial activity against Staphylococcus aureus ATCC 29213 using 100 uL of test compound after 24 hrs by agar well diffusion method; type: functional
Procedure, shortened: as §2

Klebsiella pneumoniae [29] = assay: Antibacterial activity against Klebsiella pneumoniae ATCC 13883 using 100 uL of test compound after 24 hrs by agar well diffusion method; type: functional
Procedure, shortened: as §2

Priestia megaterium [30] = assay: Antibacterial activity against Bacillus megaterium ATCC 9885 using 100 uL of test compound after 24 hrs by agar well diffusion method; type: functional
Procedure, shortened: as §2

Candida albicans [31] = assay: Antifungal activity against Candida albicans NRRL Y-477 using 100 uL of test compound after 48 hrs by agar well diffusion method; type: functional
Procedure, shortened: as §2, with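 “Sabouraud dextrose” for “Nutrient”, “yeast or fungal” for “bacterial”, “1×10⁶” for “1×10⁸”, “48” for “24”, “28” for “37”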

Saccharomyces cerevisiae [32] = assay: Antifungal activity against Saccharomyces cerevisiae using 100 uL of test compound after 48 hrs by agar well diffusion method; type: functional
Procedure, shortened: as §2, with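 “Sabouraud dextrose” for “Nutrient”, “yeast or fungal” for “bacterial”, “1×10⁶” for “1×10⁸”, “48” for “24”, “28” for “37”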

Micrococcus luteus [33] = assay: Antibacterial activity against Sarcina lutea using 100 uL of test compound after 24 hrs by agar well diffusion method; type: functional
Procedure, shortened: as §2

Bacillus subtilis [34] = assay: Antibacterial activity against Bacillus subtilis ATCC 6633 using 100 uL of test compound after 24 hrs by agar well diffusion method; type: functional
Procedure, shortened: as §2

Aspergillus niger [35] = assay: Antifungal activity against Aspergillus niger using 100 uL of test compound after 48 hrs by agar well diffusion method; type: functional
Procedure, shortened: as §2, with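 “Sabouraud dextrose” for “Nutrient”, “yeast or fungal” for “bacterial”, “1×10⁶” for “1×10⁸”, “48” for “24”, “28” for “37”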

Row | MIC (Candida albicans [3]) | MIC (Klebsiella pneumoniae [12]; ATCC 13883, 24 h) [µg/mL] | MIC (Pseudomonas aeruginosa [24]) | IC50 [25] | Structure (SMILES) | MIC (Escherichia coli [4]; ATCC 25922, 24 h) [µg/mL] | MIC (Priestia megaterium [7]; ATCC 9885, 24 h) [µg/mL] | MIC (Saccharomyces cerevisiae [9]) | MIC (Bacillus subtilis [10]; ATCC 6633, 24 h) [µg/mL] | MIC (Aspergillus niger [11]) | MIC (Micrococcus luteus [17]) | MIC (Escherichia coli [4]) | MIC (Priestia megaterium [7]) | MIC (Bacillus subtilis [10]) | diameter of the inhibition zone (DIZ) (Pseudomonas aeruginosa [26]) [mm] | diameter of the inhibition zone (DIZ) (Escherichia coli [27]) [mm] | diameter of the inhibition zone (DIZ) (Staphylococcus aureus [28]) [mm] | diameter of the inhibition zone (DIZ) (Klebsiella pneumoniae [29]) [mm] | diameter of the inhibition zone (DIZ) (Priestia megaterium [30]) [mm] | diameter of the inhibition zone (DIZ) (Candida albicans [31]) [mm] | diameter of the inhibition zone (DIZ) (Saccharomyces cerevisiae [32]) [mm] | further results
1 | inactive | 100 (≈ 122 µM) | 100 µg/mL (≈ 122 µM) | Not Active | CC(Cc1cn(CC(=O)c2ccc(Br)cc2)nn1)(OCc1cn(CC(=O)c2ccc(Br)cc2)nn1)c1ccc(S(=O)(=O)c2ccccc2)cc1 (centres undefined) | 100 (≈ 122 µM) | 100 (≈ 122 µM) | inactive | – | 25 µg/mL (≈ 30.5 µM) | 100 µg/mL (≈ 122 µM) | – | – | inactive | 26 | 24 | 24 | 26 | 23 | 15 | 14 | diameter of the inhibition zone (DIZ) (Micrococcus luteus [33]): 24 mm; diameter of the inhibition zone (DIZ) (Bacillus subtilis [34]): 14 mm; MIC (Staphylococcus aureus [23]; ATCC 29213, 24 h): 100 µg/mL (≈ 122 µM); diameter of the inhibition zone (DIZ) (Aspergillus niger [35]): 32 mm
2 | inactive | 200 (≈ 340 µM) | 200 µg/mL (≈ 340 µM) | 74 µg/mL (≈ 126 µM) | O=C(Cn1cc(CC(O)c2ccc(S(=O)(=O)c3ccccc3)cc2)nn1)c1ccc(S(=O)(=O)c2ccccc2)cc1 (centres undefined) | – | – | 200 µg/mL (≈ 340 µM) | 200 (≈ 340 µM) | 50 µg/mL (≈ 85.1 µM) | 100 µg/mL (≈ 170 µM) | inactive | inactive | – | 17 | 17 | 17 | 19 | 15 | 15 | 16 | diameter of the inhibition zone (DIZ) (Micrococcus luteus [33]): 22 mm; diameter of the inhibition zone (DIZ) (Bacillus subtilis [34]): 20 mm; MIC (Staphylococcus aureus [23]; ATCC 29213, 24 h): 200 µg/mL (≈ 340 µM); diameter of the inhibition zone (DIZ) (Aspergillus niger [35]): 28 mm

Row | Structure (SMILES) | MIC (Candida albicans [3]) | MIC (Klebsiella pneumoniae [12]; ATCC 13883, 24 h) [µg/mL] | MIC (Pseudomonas aeruginosa [24]) | IC50 [25] | MIC (Escherichia coli [4]; ATCC 25922, 24 h) [µg/mL] | MIC (Priestia megaterium [7]; ATCC 9885, 24 h) [µg/mL] | MIC (Saccharomyces cerevisiae [9]) | MIC (Bacillus subtilis [10]; ATCC 6633, 24 h) [µg/mL] | MIC (Aspergillus niger [11]) | MIC (Micrococcus luteus [17]) | MIC (Escherichia coli [4]) | MIC (Priestia megaterium [7]) | MIC (Bacillus subtilis [10]) | diameter of the inhibition zone (DIZ) (Pseudomonas aeruginosa [26]) [mm] | diameter of the inhibition zone (DIZ) (Escherichia coli [27]) [mm] | diameter of the inhibition zone (DIZ) (Staphylococcus aureus [28]) [mm] | diameter of the inhibition zone (DIZ) (Klebsiella pneumoniae [29]) [mm] | diameter of the inhibition zone (DIZ) (Priestia megaterium [30]) [mm] | diameter of the inhibition zone (DIZ) (Candida albicans [31]) [mm] | diameter of the inhibition zone (DIZ) (Saccharomyces cerevisiae [32]) [mm] | further results
3 | O=C(O)c1cn(C2CC2)c2cc(N3CCNCC3)c(F)cc2c1=O [CIPROFLOXACIN] | inactive | 25 (≈ 75.4 µM) | – | – | 25 (≈ 75.4 µM) | 25 (≈ 75.4 µM) | inactive | 25 (≈ 75.4 µM) | inactive | 25 µg/mL (≈ 75.4 µM) | – | – | – | – | – | – | – | – | – | – | zone of inhibition at 50000 µg/mL (Klebsiella pneumoniae [1]): 25 mm; diameter of the inhibition zone (DIZ) (Aspergillus niger [2]): inactive; zone of inhibition at 50000 µg/mL (Micrococcus luteus [5]; read-out: DIZ): 20 mm; zone of inhibition at 50000 µg/mL (Priestia megaterium [6]; ATCC 9885, 24 h, read-out: DIZ): 24 mm; zone of inhibition at 50000 µg/mL (Bacillus subtilis [8]): 22 mm; diameter of the inhibition zone (DIZ) (Candida albicans [13]): inactive; zone of inhibition at 50000 µg/mL (Staphylococcus aureus [14]): 20 mm; diameter of the inhibition zone (DIZ) (Saccharomyces cerevisiae [15]): inactive; zone of inhibition at 50000 µg/mL (Pseudomonas aeruginosa [16]): 24 mm
4 | Clc1ccccc1C(c1ccccc1)(c1ccccc1)n1ccnc1 [CLOTRIMAZOLE] | – | – | inactive | – | – | – | 25 µg/mL (≈ 72.5 µM) | – | 25 µg/mL (≈ 72.5 µM) | inactive | inactive | inactive | inactive | – | – | – | – | – | – | – | zone of inhibition at 50000 µg/mL (Aspergillus niger [2]; read-out: DIZ): 33 mm; DIZ (Klebsiella pneumoniae [18]): inactive; MIC (Candida albicans [3]; NRRL Y-477, 48 h): 25 µg/mL (≈ 72.5 µM); DIZ (Pseudomonas aeruginosa [19]): inactive; diameter of the inhibition zone (DIZ) (Micrococcus luteus [5]): inactive; diameter of the inhibition zone (DIZ) (Priestia megaterium [6]): inactive; DIZ (Bacillus subtilis [20]): inactive; DIZ (Staphylococcus aureus [21]): inactive; diameter of the inhibition zone (DIZ) (Escherichia coli [22]): inactive; MIC (Staphylococcus aureus [23]): inactive; MIC (Klebsiella pneumoniae [12]): inactive; zone of inhibition at 50000 µg/mL (Candida albicans [13]; NRRL Y-477, 48 h, read-out: DIZ): 30 mm; zone of inhibition at 50000 µg/mL (Saccharomyces cerevisiae [15]; read-out: DIZ): 31 mm
